Results pooled from the literature.
Compare with care: the assays were run in different laboratories.
Target: Casein kinase I isoform gamma-1 (CSNK1G1, Homo sapiens, UniProt Q9HCP0)

| SMILES | observed | action | technique | tested at | measurement | result |
| --- | --- | --- | --- | --- | --- | --- |
| COc1cc2ncnc(Nc3ccc(F)c(Cl)c3)c2cc1OCCCN1CCOCC1 | cell-free assay | – | – | 0.5 µM | remaining signal | 99.5% |
| CNC(=O)c1cc(Oc2ccc(NC(=O)Nc3ccc(Cl)c(C(F)(F)F)c3)cc2)ccn1 | enzyme activity | inhibitor | – | 0.3 µM | inhibition | -16% |
| N#CCCc1ccc2c(c1)-c1[nH]c3ccc([N+](=O)[O-])cc3c1CC(=O)N2 | cell-free assay | – | – | 0.5 µM | remaining signal | 81.6% |
| Cc1ccc(Nc2nccc(N(C)c3ccc4c(C)n(C)nc4c3)n2)cc1S(N)(=O)=O | enzyme activity | inhibitor | – | 10 µM | inhibition | -8% |
| Cc1cc(NC(=O)c2cccc3cc(-c4cccc5[nH]nc(N)c45)ccc23)ccc1F | enzyme activity | inhibitor | – | 0.1 µM | activity vs control | 90% |
| CCC(=O)N[C@@H]1CC[C@H](C(=O)N(C)c2ccc(-c3nc4ccccc4o3)cc2)C1 | cell-free assay | – | competition with immobilised ligand | 1 µM | remaining binding | 100% |
| CC(C)(O)[C@H]1CC[C@H](Nc2ccc3ncc(-c4cccc(C(F)(F)F)c4)n3n2)CC1 | enzyme activity | inhibitor | – | 1 µM | remaining activity | 93% |
| Cc1sc(C(=O)NC2COC2)cc1-n1cc(NC(=O)Nc2c(F)cccc2Cl)cn1 | enzyme activity | inhibitor | – | 10 µM | remaining activity | 101% |
| CCc1ccccc1C(=O)Nc1n[nH]c2c(C)c(F)c(C3C(C#N)=C(C)N(C)C(C)=C3C#N)cc12 | cell-free assay | – | competition with immobilised ligand | 1 µM | remaining binding | 95% |
| c1cnn2ncc(-c3ccnc(N4CCC45COC5)n3)c2c1 | binding | – | – | 1 µM | remaining binding | 84% |
| O=C1Nc2ccc(Cl)cc2C1=Cc1cc(Cl)c(O)c(Cl)c1 | cell-free assay | – | – | 0.5 µM | remaining signal | 89% |
| CC(C)(C)c1nc(-c2cccc(NS(=O)(=O)c3c(F)cccc3F)c2F)c(-c2ccnc(N)n2)s1 | enzyme activity | inhibitor | radiometric | 1 µM | remaining activity | 96% |
| CCS(=O)(=O)c1cc2cc(C[C@@](O)(CC(C)(C)c3ccc(F)cc3C(N)=O)C(F)(F)F)[nH]c2cn1 | cell-free assay | – | competition with immobilised ligand | 1 µM | remaining binding | 100% |
| COc1cc(Cl)c(C(=O)N[C@@H](CN[C@H]2CC[C@@H](N)CC2)Cc2ccc(C#N)cc2)cc1-c1ccc(CN[C@H](C)c2ccc(C)cc2)o1 | enzyme activity | inhibitor | – | 1 µM | remaining activity | 87% |
| C[C@H](c1cccc(C#N)c1)n1cc(Cl)cc(C(N)=O)c1=N | cell-free assay | – | competition with immobilised ligand | 1 µM | remaining binding | 96% |
| COc1cc2ncnc(Nc3ccc(Oc4ccccc4)cc3C)c2cc1OC | enzyme activity | inhibitor | – | 1 µM | inhibition | 8% |
| CNC(=O)c1ccc(Nc2ncc(C(F)(F)F)c(NCc3nccnc3N(C)S(C)(=O)=O)n2)cc1 | cell-free assay | – | competition with immobilised ligand | 0.1 µM | remaining binding | 82% |
| Nc1ncnc2occ(-c3ccc(NC(=O)Nc4cc(C(F)(F)F)ccc4F)cc3)c12 | cell-free assay | inhibitor | – | 20 µM | remaining signal | 18% |
| COc1ccc2cc(OCC3(C(=O)O)CN(C(=O)c4ccc(F)cc4)C3)ccc2c1 | cell-free assay | – | competition with immobilised ligand | 1 µM | remaining binding | 94% |
| Cc1ccc(C(=O)Nc2ccc(CN3CCN(C)CC3)c(C(F)(F)F)c2)cc1C#Cc1cnc2cccnn12 | enzyme activity | inhibitor | – | 23.5 nM | remaining activity | 89% |
